# Only some compounds are listed: those with a hit (about 3.2% of all), similar ones and a draw of the others.
# MEKK2wt PB1 HTS: modulators of MEK5 binding to wildtype MEKK2, primary screen, biochemical, multiplex bead flow cytometry, Alexa488-MEK5. Mitogen-activated protein kinase kinase kinase 2 (Homo sapiens), Q9Y2U5. Alexa488-MEK5 binding to MEKK2 WT; actives lie on both sides. binding response (% of control), % at 10 µM. 1.1% of 290,000 active. AID 1531, 2009; in the data active means binding response below about 67% or above about 130%; inconclusive means no clear call, values can overlap the other calls; inactive means in between
# MEKK3 PB1 HTS: modulators of MEKK3-MEK5 PB1 binding, primary screen, biochemical, wildtype MEKK3, multiplex bead flow cytometry, Alexa488-MEK5 | bead-based flow cytometry, Alexa488-MEK5 binding to MEKK3; actives lie on both sides; 0 = blocked by unlabeled MEK5, 100 = vehicle | Mitogen-activated protein kinase kinase kinase 3 (Homo sapiens), Q99759 | 1.4% of 290,000 active | binding response (% of control), % at 10 µM | AID 1529, 2009;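 active means binding response more than 3 SD above or below the average of its plate-row segment, actives on both sides; inconclusive means wells at one plate position flagged as instrument error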;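 further: Alexa488 bead fluorescence after subtracting the streptavidin-only scavenger bead signal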
# MEKK2mut PB1 HTS: MEK5 binding signal on mutant MEKK2 PB1, primary screen, biochemical, multiplex bead flow cytometry, Alexa488-MEK5. percent response, % at 10 µM. Alexa488-MEK5 binding to MEKK2 mutant. AID 1530, 2009. 0.35% of 290,000 active; in the data active means percent response above about 24%, passing the limit was not always enough
# Apaf1 inhib: inhibitors of human Apaf-1 apoptosome, primary screen, biochemical, DEVD-Rh110 fluorescence, uHTS; Apoptotic protease-activating factor 1 (Homo sapiens), O14727; reconstituted apoptosome caspase-3 activity; inhibition, % at 20 µM; 0.71% of 330,000 active; AID 489030, 2010; active means inhibition of at least 40% at 20 µM;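 further: plate controls were DMSO wells for no effect and DEVD-CHO caspase inhibitor wells for full effect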
# Target sequence (O14727 whole entry, looked up): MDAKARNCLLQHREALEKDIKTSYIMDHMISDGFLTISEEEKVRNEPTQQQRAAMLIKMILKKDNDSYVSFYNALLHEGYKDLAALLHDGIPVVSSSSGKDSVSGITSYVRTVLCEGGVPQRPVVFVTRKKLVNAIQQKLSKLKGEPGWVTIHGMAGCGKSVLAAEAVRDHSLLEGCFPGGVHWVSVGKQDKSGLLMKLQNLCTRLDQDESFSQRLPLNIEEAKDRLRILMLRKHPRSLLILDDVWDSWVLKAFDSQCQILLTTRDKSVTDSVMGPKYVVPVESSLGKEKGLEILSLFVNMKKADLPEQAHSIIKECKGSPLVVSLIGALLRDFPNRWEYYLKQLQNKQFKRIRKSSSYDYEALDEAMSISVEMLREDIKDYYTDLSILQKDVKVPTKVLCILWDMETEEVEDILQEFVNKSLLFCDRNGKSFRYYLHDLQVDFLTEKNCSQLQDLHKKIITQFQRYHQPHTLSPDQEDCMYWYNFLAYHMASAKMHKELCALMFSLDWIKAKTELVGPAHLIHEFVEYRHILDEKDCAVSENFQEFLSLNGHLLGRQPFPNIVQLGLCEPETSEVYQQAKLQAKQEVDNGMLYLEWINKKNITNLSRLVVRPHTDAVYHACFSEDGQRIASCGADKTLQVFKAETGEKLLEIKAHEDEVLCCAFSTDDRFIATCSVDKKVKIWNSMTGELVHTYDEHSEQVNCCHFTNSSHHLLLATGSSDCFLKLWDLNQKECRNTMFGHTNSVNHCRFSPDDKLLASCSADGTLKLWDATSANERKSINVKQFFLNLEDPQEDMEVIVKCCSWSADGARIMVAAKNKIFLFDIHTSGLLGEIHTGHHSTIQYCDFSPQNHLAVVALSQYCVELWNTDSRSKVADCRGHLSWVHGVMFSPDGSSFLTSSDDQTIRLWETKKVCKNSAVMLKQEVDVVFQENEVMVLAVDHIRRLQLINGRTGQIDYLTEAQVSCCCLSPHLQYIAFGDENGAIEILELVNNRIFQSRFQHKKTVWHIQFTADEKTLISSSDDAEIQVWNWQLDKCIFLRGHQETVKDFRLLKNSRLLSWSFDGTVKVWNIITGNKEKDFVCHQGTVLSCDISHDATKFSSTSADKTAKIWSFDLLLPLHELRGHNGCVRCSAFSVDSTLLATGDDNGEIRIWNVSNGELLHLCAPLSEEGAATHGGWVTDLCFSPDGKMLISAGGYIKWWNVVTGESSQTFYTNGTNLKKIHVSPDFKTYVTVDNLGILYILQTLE
#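 Assay system: Apoptosome proteins | Medium: pH 7.5 Hepes buffer with CHAPS, BSA, DTT | Also added: Cytochrome c and DEVD-Rh110 substrate | Times: 30 min plus 50 min, RT | Detection: Rhodamine 110 fluorescence at Ex 480/Em 540 nm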
# DSG3 Ab inh: inhibitors of pemphigus antibody binding to DSG3, primary screen, biochemical, bead-based, flow cytometry, scFv-GFP | 0.48% of 310,000 active | binding (percent of control), % at 10 µM | DSG3-coupled beads, scFv-anti-DSG3-GFP binding; stronger effect = lower value;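 active means binding more than 3 SD below its plate's average and above zero; inconclusive means below that plate limit but binding exactly zero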;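 further: hits lower antibody fragment binding to DSG3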
# UBC13 polyUb: UBC13 polyubiquitin chain formation inhibitors, primary screen, biochemical, TR-FRET, uHTS; inhibition, % at 20 µM; 0.47% of 330,000 active; in the data active means inhibition above about 45%, passing the limit was not always enough; inconclusive means no clear call, values can overlap the other calls
# Apaf-1 inh conf2: Apaf-1 inhibitors, single-dose retest, confirmation, biochemical, fluorescence, DEVD-Rh110, 20 µM | reconstituted apoptosome, caspase-3 DEVD-Rh110 fluorescence | shares compounds with Apaf1 inhib | 25% of 1,800 active | inhibition, % at 20 µM;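 active means mean inhibition of at least 40% at 20 µM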;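 further: plate controls were DMSO wells for no effect and DEVD-CHO caspase inhibitor control wells for full effect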
# Rh110 quench: Rh110 fluorescence interference by putative Apaf-1 inhibitors, confirmation, artefact control for Apaf-1 inhibitor project, biochemical, 20 µM | AID 504615, 2011 | activation (fluorescence interference), % at 20 µM | 1,800 tested, under 10 active | shares compounds with Apaf1 inhib | quenched caspase reaction;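 active means signal rise of 40% or more at 20 µM, treated as a fluorescence artifact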
# Apaf1 inh interf: fluorescence interference of Apaf-1 inhibitor hits, dose response, artefact control for Apaf-1 inhibitor project. shares compounds with Apaf1 inhib. fluorescence interference counterscreen, Apaf-1 assay format. IC50, µM. 460 tested, under 10 active. AID 588538, 2011; call rule not given here
# * marks the source's active call; other numbers are inactive results; u = inconclusive; x = not tested or not shown.
SMILES,MEKK2wt PB1 HTS,MEKK3 PB1 HTS,MEKK2mut PB1 HTS,Apaf1 inhib,DSG3 Ab inh,UBC13 polyUb,Apaf-1 inh conf2,Rh110 quench,others
CCCN1CCN(C(=O)C2CCN(S(=O)(=O)c3c(C)noc3/C=C/c3ccc(C)cc3)CC2)CC1,130,104,10,61*,100,20,27,1,
Cc1cc(O)c2c(c1O)C(=O)[C@]13C(=C2O)C(=O)[C@@H]2[C@@H](O)[C@H]1[C@@H]1[C@H](O)[C@H]3C(=O)C3=C(O)c4c(O)cc(C)c(O)c4C(=O)[C@]312,x,x,x,69*,-15*,-276,59*,7,Apaf1 inh interf=>100
Cc1ccc(C(=O)NNC(=O)CCCN2C(=O)/C(=C/c3ccccc3Cl)SC2=S)cc1,96,114,-1,17,89,25,x,x,
CC(C)OP(=O)(OC(C)C)C(O)c1ccc2c(c1)OCO2 (stereo unspecified),106,99,-1,-7,104,-5,x,x,
CNC[C@@H](C)NC[C@@H](Cc1ccccc1)NCCc1ccccc1,131,110,5,1,99,6,x,x,
O=C(NNc1cc(N2CCOCC2)nc(N2CCOCC2)n1)c1ccc(Cl)cc1Cl,105,104,4,47*,114,-7,21,-5,
C=CCN(c1ccccc1OC)S(=O)(=O)c1cccc(C(=O)NCC(c2ccc(OC)cc2)N2CCCC2)c1 (stereo unspecified),x,x,x,x,138,x,x,x,
CCOC(=O)N1CCc2c(sc3c2C(=O)NC(c2ccccc2)N3)C1 (stereo unspecified),x,x,x,81*,114,-22,20,1,
COc1ccc(/C=C2/C(=O)N(c3cccc(F)c3)N=C2C)c(OC)c1,102,99,0,90*,113,-22,17,2,
CCC(=Nc1ccc(N)cc1)C1=C(O)C(C(=O)OC)C(C)(C)CC1=O (stereo unspecified),100,99,3,61*,85,-7,19,2,
Cc1ccc(C(=O)NC(=S)Nc2cccc3nsnc23)cc1,u,97,-8,59*,87,6,16,22,
COc1ccc(NC(=O)CCCNC(=O)c2ccc(Cl)cc2)cc1S(=O)(=O)N1CCCCC1,x,x,x,x,108,x,x,x,
CCCCCCC(=O)Oc1cccc(C2=CC(=O)CC(C)(C)C2=O)c1,x,x,x,x,100,x,x,x,
CC(C)(C(=O)O)c1ccc([C@H](O)CCCN2CCC(C(O)(c3ccccc3)c3ccccc3)CC2)cc1,105,102,5,-114,x,-29,x,x,
CCOc1cccc2sc(N(CCCN(C)C)C(=O)c3ccc(S(=O)(=O)N(C)CC4CCCO4)cc3)nc12 (stereo unspecified),125,103,13,18,114,2,x,x,
COc1cc(C(=O)NCC2CCCO2)ccc1OCc1ccc(Cl)cc1 (stereo unspecified),x,x,x,3,99,-5,x,x,
CC(Sc1ccc(S(=O)(=O)N2CCOCC2)cn1)c1ccccc1Cl (stereo unspecified),x,x,x,17,102,7,x,x,
O=C(N/N=C/c1ccccc1F)NC12CC3CC(CC(C3)C1)C2,96,99,-4,33,84,-3,x,x,
O=[N+]([O-])c1ccc(N2CCN(c3ccccc3O)CC2)c(Cl)c1,97,98,-2,18,x,-5,x,x,
CC(C)OCCCNC1=C(Cl)C(=O)c2ccccc2C1=O,89,92,-11,53*,96,-279,28,4,
COCCCNC(=O)c1c(N)n(-c2ccccc2)c2nc3ccccc3nc12,97,97,-8,84*,102,-27,29,10,
COc1cc(CNCc2cccs2)ccc1OCc1ccccc1,x,x,x,8,104,6,x,x,
O=C(C1CCCN(Cc2cccs2)C1)N1CCCCCC1 (stereo unspecified),115,111,13,3,x,-5,x,x,
COc1ccc(/C=N/NC(=O)CCn2cnc(-c3ccccc3)c2-c2ccccc2)cc1,106,150*,2,54*,104,11,44*,11,Apaf1 inh interf=>100
Cc1ccccc1NC(=S)Nc1cccc2cnccc12,84,79,-5,91*,x,-30,9,1,
SMILES,MEKK2wt PB1 HTS,MEKK3 PB1 HTS,MEKK2mut PB1 HTS,Apaf1 inhib,DSG3 Ab inh,UBC13 polyUb,Apaf-1 inh conf2,Rh110 quench,others
O=C(CCC(=O)N1CCc2ccccc2C1)NCCc1ccc(Cl)cc1,110,109,5,-4,120,0,x,x,
COc1ccc(NC(=O)CN(C)C(=O)CCCc2nc3ccccc3c(=O)[nH]2)cc1,x,x,x,-5,107,6,x,x,
CC(C)COc1ccc(C(=O)Nc2scc(-c3ccc(Cl)cc3Cl)c2C(N)=O)cc1,x,x,x,45*,98,29,20,8,
COc1ccc(Cl)cc1NC(=O)C(C)N1CCN(C/C=C/c2ccccc2)CC1 (stereo unspecified),125,104,9,43*,104,19,15,11,
COc1cc(NC(C)CCCN)c2ncccc2c1 (stereo unspecified),x,x,x,92*,115,-19,33,-2,
CCOC(=O)[C@H]1[C@H]2COc3ccc(Br)cc3[C@H]2N2C(=O)CN(Cc3ccc(Cl)cc3)C(=O)[C@@]12C,x,x,x,x,103,x,x,x,
CN1CCN(c2ccc(S(=O)(=O)N3CCCCC3)cc2NC(=O)/C=C/c2ccc(Cl)c([N+](=O)[O-])c2)CC1,x,x,x,51*,104,18,15,13,
CS(=O)(=O)N1CCN(c2ccc([N+](=O)[O-])c(NCc3ccccc3)c2)CC1,x,x,x,12,x,-27,x,x,
CCOC(=O)c1sc(N)nc1C(C)(C)C,95,98,-4,-1,x,4,x,x,

# High-throughput results as filed in PubChem.
